Reference: ChEMBL document CHEMBL1165859, “Synthesis, antiproliferative, acute toxicity and assessment of antiandrogenic activities of some newly synthesized steroidal lactams” (Eur J Med Chem, 2010)
The source made the active and inactive calls. The calls are words filed in the database; no cut-off is given here.

Experiments:
DU-145 [1] = assay: Antiproliferative activity against human DU145 cells assessed as growth inhibition at 0.01 ug/mL after 48 hrs by MTT assay relative to control; assay type: functional; settings: for inhibition of growth at 0.01 µg/mL: DU-145, 48 h, read-out: GI
Outline: (§1)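 DU-145 cells grown in DMEM with 10% heat-inactivated FBS and streptomycin/penicillin at 37 °C, 5% CO2. Cells seeded at 5×10³/well and left to attach 24 h. Compounds in ethanol, final 0.01, 0.5, 1.0, 2.0 and 5.0 µg/mL, given in triplicate for 48 h. MTT added for 4 h, formazan dissolved in DMSO, A570 read. Viability is A(test)/A(control)×100, mean ± SEM of 3 experiments. IC50 taken from a linear log dose–response fit.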

DU-145 [2] = assay: Antiproliferative activity against human DU145 cells assessed as growth inhibition at 0.5 ug/mL after 48 hrs by MTT assay relative to control; assay type: functional; settings: for inhibition of growth at 0.5 µg/mL: DU-145, 48 h, read-out: GI; outline: as §1
DU-145 [3] = assay: Antiproliferative activity against human DU145 cells assessed as growth inhibition at 1 ug/mL after 48 hrs by MTT assay relative to control; assay type: functional; settings: for inhibition of growth at 1 µg/mL: DU-145, 48 h, read-out: GI; outline: as §1
DU-145 [4] = assay: Antiproliferative activity against human DU145 cells assessed as growth inhibition at 2 ug/mL after 48 hrs by MTT assay relative to control; assay type: functional; settings: for inhibition of growth at 2 µg/mL: DU-145, 48 h, read-out: GI; outline: as §1
DU-145 [5] = assay: Antiproliferative activity against human DU145 cells assessed as growth inhibition at 5 ug/mL after 48 hrs by MTT assay relative to control; assay type: functional; settings: for inhibition of growth at 5 µg/mL: DU-145, 48 h, read-out: GI; outline: as §1
DU-145 [6] = assay: Antiproliferative activity against human DU145 cells assessed as growth inhibition after 48 hrs by MTT assay; assay type: functional, cell-based; settings: DU-145, 48 h; outline: as §1
[7] = Cytotoxicity against Balb/C mouse macrophages assessed as cell viability at 5 ug/ml after 24 hrs by MTT assay; assay type: cell-based, Macrophage; settings: read-out: Activity
Rattus norvegicus [8] = assay: Antiandrogenic activity in Sprague-Dawley rat assessed as increase of serum testosterone level at 40 mg/kg, ip equimolar dose of finasteride after 6 hrs by ELISA; assay type: functional
Outline: (§2)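 Intact male Sprague Dawley rats (200–250 g), 5 per group. Compounds suspended in olive oil:ethanol (95:5), single intraperitoneal dose equimolar to 40 mg/kg finasteride; controls received vehicle alone. Blood taken by cardiac puncture under diethyl ether anaesthesia 6 h after dosing. Serum testosterone measured by competitive ELISA (T-antibody-coated wells, HRP-T conjugate, 4 h at 37 °C, H2O2 substrate 20 min, H2SO4 stop) at 450 nm. Results are mean ± SEM.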

[9] = Cytotoxicity against Balb/C mouse macrophages assessed as cell viability after 24 hrs by MTT assay; assay type: cell-based; settings: Macrophage
Rattus norvegicus [10] = assay: Antiandrogenic activity in ip dosed Sprague-Dawley rat assessed as increase of serum testosterone level after 6 hrs by ELISA (reference value: 0.742 +/- 0.07 ng/ml); assay type: functional; outline: as §2

C[C@]12CC[C@H](OC(=O)c3ccc(Cl)cc3)CC1=CC[C@@H]1[C@@H]2CC[C@]2(C)NC(=O)CC[C@@H]12
inhibition of growth at 0.01 µg/mL (DU-145 [1]): 19%
inhibition of growth at 0.5 µg/mL (DU-145 [2]): 27.9%
inhibition of growth at 1 µg/mL (DU-145 [3]): 42.2%
inhibition of growth at 2 µg/mL (DU-145 [4]): 49.4%
inhibition of growth at 5 µg/mL (DU-145 [5]): 67.6%
IC50 (DU-145 [6]): 8.3 µM
viability at 24 h, 5 ug/ml [7]: 6%
Activity (Rattus norvegicus [8]): Active

C[C@]12CC[C@H](OC(=O)c3ccc([N+](=O)[O-])cc3)CC1=CC[C@@H]1[C@@H]2CC[C@]2(C)NC(=O)CC[C@@H]12
inhibition of growth at 0.01 µg/mL (DU-145 [1]): 33.9%
inhibition of growth at 0.5 µg/mL (DU-145 [2]): 41.4%
inhibition of growth at 1 µg/mL (DU-145 [3]): 57.9%
inhibition of growth at 2 µg/mL (DU-145 [4]): 73.5%
inhibition of growth at 5 µg/mL (DU-145 [5]): 88.9%
IC50 (DU-145 [6]): 5.2 µM
Activity (Rattus norvegicus [8]): Active

C[C@]12CC[C@H](OC(=O)c3ccccc3)CC1=CC[C@@H]1[C@@H]2CC[C@]2(C)NC(=O)CC[C@@H]12
inhibition of growth at 0.01 µg/mL (DU-145 [1]): 28.1%
inhibition of growth at 0.5 µg/mL (DU-145 [2]): 35.7%
inhibition of growth at 1 µg/mL (DU-145 [3]): 38.8%
inhibition of growth at 2 µg/mL (DU-145 [4]): 45%
inhibition of growth at 5 µg/mL (DU-145 [5]): 63.6%
IC50 (DU-145 [6]): 9.5 µM
Activity (Rattus norvegicus [8]): Active

C[C@]12CC[C@H](OC(=O)COc3ccccc3)CC1=CC[C@@H]1[C@@H]2CC[C@]2(C)NC(=O)CC[C@@H]12
growth inhibition (GI) (DU-145 [1]): inactive
growth inhibition (GI) (DU-145 [2]): inactive
growth inhibition (GI) (DU-145 [3]): inactive
growth inhibition (GI) (DU-145 [4]): inactive
growth inhibition (GI) (DU-145 [5]): inactive
Activity (Rattus norvegicus [8]): Active

C[C@]12CC[C@H](OC(=O)c3ccc(N)cc3)CC1=CC[C@@H]1[C@@H]2CC[C@]2(C)NC(=O)CC[C@@H]12
inhibition of growth at 0.01 µg/mL (DU-145 [1]): 30.5%
inhibition of growth at 0.5 µg/mL (DU-145 [2]): 43.4%
inhibition of growth at 1 µg/mL (DU-145 [3]): 45%
inhibition of growth at 2 µg/mL (DU-145 [4]): 48%
inhibition of growth at 5 µg/mL (DU-145 [5]): 82.4%
IC50 (DU-145 [6]): 7.1 µM
Activity (Rattus norvegicus [8]): Active

C[C@]12CC[C@H](OC(=O)Cc3ccccc3)CC1=CC[C@@H]1[C@@H]2CC[C@]2(C)NC(=O)CC[C@@H]12
growth inhibition (GI) (DU-145 [1]): inactive
growth inhibition (GI) (DU-145 [2]): inactive
growth inhibition (GI) (DU-145 [3]): inactive
inhibition of growth at 2 µg/mL (DU-145 [4]): 48.3%
inhibition of growth at 5 µg/mL (DU-145 [5]): 73.1%
IC50 (DU-145 [6]): 7.1 µM
LC50 [9]: 26 µM
Activity (Rattus norvegicus [8]): Active

C[C@]12CC[C@H](OC(=O)CCl)CC1=CC[C@@H]1[C@@H]2CC[C@]2(C)NC(=O)CC[C@@H]12
growth inhibition (GI) (DU-145 [1]): inactive
growth inhibition (GI) (DU-145 [2]): inactive
growth inhibition (GI) (DU-145 [3]): inactive
growth inhibition (GI) (DU-145 [4]): inactive
growth inhibition (GI) (DU-145 [5]): inactive
viability at 24 h, 5 ug/ml [7]: 6%
Activity (Rattus norvegicus [8]; route intraperitoneal): 0.82 ng/mL

C[C@]12CC[C@H](OC(=O)c3ccc(O)cc3)CC1=CC[C@@H]1[C@@H]2CC[C@]2(C)NC(=O)CC[C@@H]12
inhibition of growth at 0.01 µg/mL (DU-145 [1]): 30.7%
inhibition of growth at 0.5 µg/mL (DU-145 [2]): 51.4%
inhibition of growth at 1 µg/mL (DU-145 [3]): 59.2%
inhibition of growth at 2 µg/mL (DU-145 [4]): 65.6%
inhibition of growth at 5 µg/mL (DU-145 [5]): 69.5%
IC50 (DU-145 [6]): 5.7 µM
Activity (Rattus norvegicus [8]): Active

Cc1ccc(C(=O)O[C@H]2CC[C@@]3(C)C(=CC[C@@H]4[C@@H]3CC[C@]3(C)NC(=O)CC[C@@H]43)C2)cc1
inhibition of growth at 0.01 µg/mL (DU-145 [1]): 21.6%
inhibition of growth at 0.5 µg/mL (DU-145 [2]): 29.5%
inhibition of growth at 1 µg/mL (DU-145 [3]): 40.7%
inhibition of growth at 2 µg/mL (DU-145 [4]): 68.1%
inhibition of growth at 5 µg/mL (DU-145 [5]): 77%
IC50 (DU-145 [6]): 7.5 µM
Activity (Rattus norvegicus [8]): Active

C[C@]12CC[C@H](O)CC1=CC[C@@H]1[C@@H]2CC[C@]2(C)NC(=O)CC[C@@H]12
growth inhibition (GI) (DU-145 [1]): inactive
growth inhibition (GI) (DU-145 [2]): inactive
growth inhibition (GI) (DU-145 [3]): inactive
growth inhibition (GI) (DU-145 [4]): inactive
growth inhibition (GI) (DU-145 [5]): inactive
Activity (Rattus norvegicus [8]): Active

CC(C)(C)NC(=O)[C@H]1CC[C@H]2[C@@H]3CC[C@H]4NC(=O)C=C[C@]4(C)[C@H]3CC[C@]12C [FINASTERIDE]
inhibition of growth at 0.01 µg/mL (DU-145 [1]): 5%
inhibition of growth at 0.5 µg/mL (DU-145 [2]): 8.83%
inhibition of growth at 1 µg/mL (DU-145 [3]): 16.5%
inhibition of growth at 2 µg/mL (DU-145 [4]): 36%
inhibition of growth at 5 µg/mL (DU-145 [5]): 78.5%
IC50 (DU-145 [6]): 3.9 µM
Activity (Rattus norvegicus [10]): 1.26 ng/mL

COc1ccc(C(=O)O[C@H]2CC[C@@]3(C)C(=CC[C@@H]4[C@@H]3CC[C@]3(C)NC(=O)CC[C@@H]43)C2)cc1
inhibition of growth at 0.01 µg/mL (DU-145 [1]): 17.4%
inhibition of growth at 0.5 µg/mL (DU-145 [2]): 25.2%
inhibition of growth at 1 µg/mL (DU-145 [3]): 21.3%
inhibition of growth at 2 µg/mL (DU-145 [4]): 33.9%
inhibition of growth at 5 µg/mL (DU-145 [5]): 43%
IC50 (DU-145 [6]): 15.1 µM
Activity (Rattus norvegicus [8]; route intraperitoneal): 1.05 ng/mL
